The values that follow come from ChEMBL document CHEMBL1629439, “High-throughput identification of antibacterials against methicillin-resistant Staphylococcus aureus (MRSA) and the transglycosylase” (Bioorg Med Chem, 2010).

The MIC is the least concentration at which growth counts as inhibited.

The subject of assay [1] is Stenotrophomonas maltophilia. Put plainly: Antimicrobial activity against Stenotrophomonas maltophilia ATCC 13637 after 18 to 24 hrs by alamar blue assay. The class given is functional. The conditions noted are these: Stenotrophomonas maltophilia, ATCC 13637; read-out: MIC. The essentials: (§1)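 Broth microdilution per NCCLS in Mueller-Hinton broth, 8-point twofold dilutions, 384-well format. Exponential-phase cells at 5 × 10^5 cells/ml incubated with compound 18–24 h at 37 °C, then 20% Alamar blue added and fluorescence read. MIC90 taken as the lowest concentration preventing at least 90% bacterial growth.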
Background: Alamar Blue is a resazurin reagent that responds to reducing activity.

Assay [2] relates to Acinetobacter baumannii. Briefly: Antimicrobial activity against Acinetobacter baumannii ATCC 49139 after 18 to 24 hrs by alamar blue assay. The conditions noted are these: Acinetobacter baumannii, ATCC 49139; read-out: MIC. It is filed as functional. The essentials:
as §1

Assay [3] concerns Mycolicibacterium smegmatis. Briefly: Antimicrobial activity against Mycobacterium smegmatis BCRC 11565 after 18 to 24 hrs by alamar blue assay. The conditions noted are these: Mycolicibacterium smegmatis, BCRC 11565; read-out: MIC. It is filed as functional. The essentials:
as §1

Assay [4] concerns Staphylococcus aureus. Briefly: Antimicrobial activity against Staphylococcus aureus ATCC 29213 after 18 to 24 hrs by alamar blue assay.
The subject of assay [5] is Serratia marcescens. Put plainly: Antimicrobial activity against Serratia marcescens ATCC 14756 after 18 to 24 hrs by alamar blue assay. The class given is functional. Conditions: Serratia marcescens, ATCC 14756; read-out: MIC. An outline of the steps:
as §1

In assay [6] the test system is Staphylococcus aureus. Put plainly: Antimicrobial activity against oxacillin- and methicillin-resistant Staphylococcus aureus isolate Sa-OXA-R2 after 18 to 24 hrs by alamar blue assay. The class given is functional. An outline of the steps:
(§2)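 Broth microdilution per NCCLS standard, Mueller-Hinton broth, 8-point twofold dilutions; exponentially growing cells at 5 10^5 cells/ml with compound, 18–24 h at 37 C; 20% Alamar blue added, fluorescence read; MIC90 taken as lowest concentration preventing at least 90% growth.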

Assay [7] has as its system Staphylococcus aureus. Briefly: Antimicrobial activity against methicillin-resistant Staphylococcus aureus ATCC 33592 after 18 to 24 hrs by alamar blue assay. The conditions noted are these: Staphylococcus aureus, ATCC 33592; read-out: MIC. It is filed as functional. An outline of the steps: as §2
In assay [8] the test system is Pseudomonas aeruginosa. Briefly: Antimicrobial activity against Pseudomonas aeruginosa ATCC 25619 after 18 to 24 hrs by alamar blue assay. The class given is functional. Conditions: Pseudomonas aeruginosa, ATCC 25619; read-out: MIC. An outline of the steps:
as §1

The subject of assay [9] is Staphylococcus aureus. Put plainly: Antimicrobial activity against methicillin-resistant Staphylococcus aureus isolate NTUH4722 after 18 to 24 hrs by alamar blue assay. The class given is functional. An outline of the steps: as §2
Assay [10] relates to Escherichia coli. Put plainly: Antimicrobial activity against Escherichia coli ATCC […] after 18 to 24 hrs by alamar blue assay. It is filed as functional. Conditions: Escherichia coli; read-out: MIC. An outline of the steps:
as §1

In assay [11] the test system is Bacillus subtilis. Briefly: Antimicrobial activity against Bacillus subtilis ATCC 23857 after 18 to 24 hrs by alamar blue assay. It is filed as functional. The essentials:
as §1

≈ marks a conversion by molar mass, not a printed value.

As for `CCCCN(C)S(=O)(=O)c1ccc(C(=O)Nc2nnc(-c3cccc(OC)c3)o2)cc1`, the MIC in [1] was above 256 µg/mL; in [2], above 256 µg/mL; in [3] it was 0.5 µg/mL (≈ 1.12 µM); in assay [4], 4 µg/mL (≈ 9 µM); in [5] it was above 256 µg/mL; in [6], 32 µg/mL (≈ 72 µM). The MIC in [7] is 8 µg/mL (≈ 18 µM); in assay [8], above 256 µg/mL; in assay [9], 16 µg/mL (≈ 36 µM); in assay [10], above 256 µg/mL; in assay [11] it was 0.5 µg/mL (≈ 1.12 µM).
Regarding `O=C(Nc1ccc(-c2nc3ccccc3[nH]2)cc1)c1ccc([N+](=O)[O-])o1`, the MIC in assay [1] amounted to 32 µg/mL (≈ 91.9 µM); in assay [2], 12 µg/mL (≈ 34.5 µM); in [3], 0.5 µg/mL (≈ 1.44 µM); in [4], 0.125 µg/mL (≈ 0.359 µM); in assay [5], 32 µg/mL (≈ 91.9 µM); in assay [6] it was 4 µg/mL (≈ 11.5 µM). The MIC in [7] came to 0.25 µg/mL (≈ 0.718 µM); in assay [8] it was 128 µg/mL (≈ 367 µM); in assay [9] it was 8 µg/mL (≈ 23 µM); in assay [10], 256 µg/mL (≈ 735 µM); in assay [11] it was 0.06 µg/mL (≈ 0.172 µM).
On to `Cc1ccc(C)c(NS(=O)(=O)c2ccc3c(c2)NCC(C)C(=O)S3)c1` (stereo not drawn), for which the MIC in assay [1] is above 256 µg/mL; in assay [2], above 256 µg/mL; in [3], above 64 µg/mL; in assay [4] it was 2 µg/mL (≈ 5.31 µM); in [5], above 256 µg/mL; in assay [6], above 64 µg/mL. The MIC was 16 µg/mL (≈ 42.5 µM) in assay [7]; above 256 µg/mL in assay [8]; 32 µg/mL (≈ 85 µM) in assay [9]; above 256 µg/mL in assay [10]; below 0.03 µg/mL in assay [11].
As to `O=C(Nc1nnc(-c2ccc(Cl)cc2)o1)c1cccc(C(F)(F)F)c1`, the MIC is above 256 µg/mL in assay [1]; above 256 µg/mL in assay [2]; 0.5 µg/mL (≈ 1.36 µM) in assay [3]; 1 µg/mL (≈ 2.72 µM) in assay [4]; above 256 µg/mL in assay [5]; 0.125 µg/mL (≈ 0.34 µM) in [6]. Besides, the MIC in assay [7] is 0.5 µg/mL (≈ 1.36 µM); in assay [8], above 256 µg/mL; in assay [9], 0.125 µg/mL (≈ 0.34 µM); in assay [10], above 256 µg/mL; in [11], 0.5 µg/mL (≈ 1.36 µM).
For `O=C1c2ccc([N+](=O)[O-])c3c([N+](=O)[O-])ccc(c23)C(=O)N1c1ccccc1`, the MIC in [1] was above 256 µg/mL; in assay [2], above 256 µg/mL; in assay [3], 4 µg/mL (≈ 11 µM); in [4], 2.5 µg/mL (≈ 6.88 µM); in assay [5], above 256 µg/mL; in assay [6], 1.25 µg/mL (≈ 3.44 µM). Besides, the MIC in assay [7] is 2.5 µg/mL (≈ 6.88 µM); in assay [8] it was above 256 µg/mL; in assay [9], 1.25 µg/mL (≈ 3.44 µM); in [10] it was above 256 µg/mL; in assay [11] it was 4 µg/mL (≈ 11 µM).
In the case of `Cc1ccc(NS(=O)(=O)c2ccc3c(c2)NC(=O)C(C)S3)c(C)c1` (stereo not drawn), the MIC in [1] was above 256 µg/mL; in [2], above 256 µg/mL; in assay [3], above 64 µg/mL; in assay [4], 2 µg/mL (≈ 5.52 µM); in assay [5], above 256 µg/mL; in [6] it was above 64 µg/mL. In addition, the MIC in [7] was 32 µg/mL (≈ 88.3 µM); in assay [8] it was above 256 µg/mL; in assay [9], 4 µg/mL (≈ 11 µM); in assay [10] it was above 256 µg/mL; in assay [11], below 0.03 µg/mL.
Turning to `CCc1ccccc1NS(=O)(=O)c1ccc2c(c1)NC(=O)C(C)S2` (stereo not drawn), the MIC in assay [1] was above 256 µg/mL; in [2] it was above 256 µg/mL; in [3], above 64 µg/mL; in [4], 0.5 µg/mL (≈ 1.38 µM); in assay [5], above 256 µg/mL; in assay [6], 1 µg/mL (≈ 2.76 µM). The MIC in assay [7] is 1 µg/mL (≈ 2.76 µM); in assay [8], above 256 µg/mL; in assay [9], 32 µg/mL (≈ 88.3 µM); in assay [10], above 256 µg/mL; in assay [11] it was below 0.03 µg/mL.
In the case of `O=C(Nc1cccc(Cl)c1)c1cc(Br)cc(Br)c1O`, the MIC was determined as 16 µg/mL (≈ 39.5 µM) in [1]; 16 µg/mL (≈ 39.5 µM) in assay [2]; 0.5 µg/mL (≈ 1.23 µM) in assay [3]; 2 µg/mL (≈ 4.93 µM) in [4]; 16 µg/mL (≈ 39.5 µM) in assay [5]; 8 µg/mL (≈ 19.7 µM) in [6]. The MIC is 2 µg/mL (≈ 4.93 µM) in assay [7]; 16 µg/mL (≈ 39.5 µM) in assay [8]; 2 µg/mL (≈ 4.93 µM) in assay [9]; 8 µg/mL (≈ 19.7 µM) in assay [10]; below 0.03 µg/mL in assay [11].
